Compound activity as filed in PubChem BioAssay.
Arrestin-AP2 inh: inhibitors of human beta-arrestin and AP2 interaction; actives 0.31% (n = 340,000); FITC-arrestin peptide / GST-AP2 beads, flow cytometry; AP2 beta2 appendage carries R879A mutation; AID 504490; inhibition, % at 10 µM;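 active means inhibition above a set limit, near 3 SD of compounds lacking own fluorescence, cut at about 54% in these data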;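 further: plate controls were DMSO wells for no effect and 5 µM unlabelled arrestin peptide for full effect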
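Material – GST-tagged AP2 beta2-adaptin appendage (R879A) on 4 µm glutathione beads · Probe or stimulus – fluorescein-tagged arrestin peptide at 50 nM final · Timing – 12 min plus 1 h, RT · Detection – bead flow cytometry, FITC channel · Read-out basis – inhibition as reduced fluorescein signal on beads, percent · Medium – PBS plus Tween 20 (0.05%) and BSA (0.1%)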
A3G deaminase: blocks human APOBEC3G single-stranded DNA deamination; actives 0.28% (n = 330,000); inhibition, % at 20 µM; AID 493012; recombinant A3G, ssDNA deamination FAM/TAMRA fluorescence; Q9HC16;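 active means inhibition of at least 40% at 20 µM, with no more than 30% in the related APOBEC3A deaminase screen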;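 further: plate controls were DMSO wells with A3G for no effect and wells lacking A3G enzyme for full effect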
UCH37 inh: inhibitors of human deubiquitinating enzyme UCH37; inhibition, % (no concentration beside the values); AID 588478; actives 0.33% (n = 330,000); Q9Y5K5; purified proteasome/UCH37, Ub-AMC cleavage fluorescence;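 active means mean inhibition over replicate wells above about 20%, limit read from the data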;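 further: 0% = compound-free wells with enzyme and 100% = wells lacking proteasome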
Target sequence (Q9Y5K5 whole entry, looked up): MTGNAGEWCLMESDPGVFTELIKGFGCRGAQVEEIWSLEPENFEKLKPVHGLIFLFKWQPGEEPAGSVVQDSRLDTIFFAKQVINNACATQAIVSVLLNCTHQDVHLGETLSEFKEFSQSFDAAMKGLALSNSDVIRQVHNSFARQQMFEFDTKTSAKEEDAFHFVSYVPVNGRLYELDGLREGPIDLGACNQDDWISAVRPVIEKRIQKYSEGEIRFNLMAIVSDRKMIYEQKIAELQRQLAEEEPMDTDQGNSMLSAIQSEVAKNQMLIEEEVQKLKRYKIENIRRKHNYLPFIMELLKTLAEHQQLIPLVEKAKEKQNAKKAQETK
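Material: Human UCH37 enzyme supplied as purified proteasome complex | Schedule: 30 min preincubation with enzyme, 25 min cleavage at room temperature | Detection: AMC fluorescence 355/460 nm | Measure: % inhibition of Ub-AMC cleavage fluorescence | Controls: Wells without proteasome as full block, compound-free enzyme plus substrate as uninhibited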
A3A deaminase: blocks human APOBEC3A ssDNA deamination; P31941; recombinant A3A, FAM/TAMRA ssDNA deamination fluorescence; inhibition, % at 20 µM; actives 0.41% (n = 330,000);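 active means at least 40% inhibition at 20 µM here, with at most 30% in a related deaminase screen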;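 further: plate controls were A3A with DMSO for no effect and wells lacking A3A enzyme for full effect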
Target sequence (P31941 whole entry, looked up): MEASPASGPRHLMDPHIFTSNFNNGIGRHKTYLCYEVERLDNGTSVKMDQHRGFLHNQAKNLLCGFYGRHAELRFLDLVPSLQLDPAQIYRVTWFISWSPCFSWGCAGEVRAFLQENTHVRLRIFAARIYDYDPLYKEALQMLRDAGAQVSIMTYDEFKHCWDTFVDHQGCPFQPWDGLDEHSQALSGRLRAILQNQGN
AHR activator: activates the human aryl hydrocarbon receptor; P35869; AHR-responsive luciferase reporter cells, luminescence; activation, % at 5 µM; actives 2.5% (n = 320,000); in the data active means activation above about 47%;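 further: 0% = vehicle wells and 100% = reference agonist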
PolyA inhibitor: yeast polyadenylation inhibition; S. cerevisiae SKY197-pL101 polyadenylation reporter, beta-gal luminescence; efflux-impaired pdr1/pdr3 knockout yeast; score 100 = 6 SD above DMSO; activity score, % at 12 µM; actives 0.02% (n = 300,000);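 active means lowest replicate activity score at least 50, where 100 means six control SD above control mean; inconclusive means lowest score under 50 but half or more replicates reach 50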;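 further: yeast exposed to compound for 9 h at 30 °C; higher score means more reporter readthrough which indicates perturbed polyadenylation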
APOBEC3A confirm: APOBEC3A (human) deaminase inhibition, confirmed. shares compounds with A3A deaminase. recombinant A3A, ssDNA deaminase UDG fluorescence assay. inhibition, % at 20 µM. actives 63% (n = 1,400);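 active means inhibition reaching a set limit, 80% of the first screen's cutoff, at 20 µM in any replicate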;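 further: plate controls were DMSO wells with A3A for no effect and wells lacking A3A enzyme for full effect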
UDG A3A counter: counter-screen for APOBEC3A inhibitors: UDG; shares compounds with A3A deaminase; UDG counterscreen, FAM/TAMRA uracil oligo fluorescence; inhibition, % at 20 µM; 1,000 tested, under 10 active; AID 504714; call rule not given here
* = called active by the depositor; ? = inconclusive; · = not tested or not shown. Compounds with a hit are over-represented: about 3.4% of the library has one in this group of screens.

SMILES	Arrestin-AP2 inh	A3G deaminase	UCH37 inh	A3A deaminase	AHR activator	PolyA inhibitor	APOBEC3A confirm	UDG A3A counter
C[N+](C)(C)C/C=C1/COCO1	-4	18	0	48*	5	20	76*	4
COc1ccc(Nc2nc(-c3sc(NC(C)=O)nc3C)cs2)cc1	·	8	·	-1	7	15	·	·
Cc1[nH]c(=O)c(C#N)c(C)c1CCC(=O)Nc1cc(S(C)(=O)=O)ccc1Cl	-10	18	0	73*	1	20	42*	-3
C/C(C=Nn1c(COc2ccccc2)n[nH]c1=S)=C\c1ccco1	·	·	2	·	·	·	·	·
C/C(N)=C(/C#N)C(=O)CSc1nc2ccccc2c(=O)n1Cc1ccc(F)cc1	5	15	1	47*	3	-6	26	·
CNC(=S)NN=Cc1cc(C)n(-c2ccc(Cl)c(Cl)c2)c1C	·	·	4	·	·	·	·	·
O=[N+]([O-])c1ccc(N2CCN(c3ccccc3Cl)CC2)cn1	-1	-4	5	1	-5	17	·	·
CSc1cccc(NC(=O)/C=C/c2cccc(Cl)c2)c1	10	0	3	0	-6	9	·	·
CC(C)(C)N(Cc1ccccc1)C(=O)CN1C(=O)c2ccccc2S1(=O)=O	-21	1	1	45*	1	·	38*	2
Nc1ccc(Nc2ccccc2)c(S(=O)(=O)O)c1	49	18	·	67*	-1	?	57*	-1
Cn1ncc(C#N)c1N=CN1CCCCC1	·	·	1	·	·	·	·	·
COc1cccc(NC(=O)c2ccc[n+](C)c2)c1	0	26	1	77*	14	0	75*	2
CC(=NNC(=O)c1cccnc1)c1ccc(OC2OCCOC2Oc2ccc(C(C)=NNC(=O)c3cccnc3)cc2)cc1 (stereo unspecified)	·	·	2	·	·	·	·	·
O=C(COc1ccccc1)NNc1nc2c(F)cccc2s1	11	-4	1	1	22	24	·	·
CCN1CCN(c2ccc(S(=O)(=O)N3CCCCC3)cc2NC(=O)c2cccc(C(F)(F)F)c2)CC1	22	18	6	57*	-2	7	51*	0
Cn1cnc(NCc2ccccc2)c1[N+](=O)[O-]	-17	-3	4	44*	-1	6	-4	-2
Cn1ccsc1=NC(=O)c1ccccc1F	·	-7	2	-1	8	13	·	·
O=C(COC(=O)/C=C/c1ccco1)NCc1ccco1	11	26	2	49*	4	?	36*	1
O=C(NN=Cc1ccco1)c1ccncc1	·	·	8	·	·	·	·	·
N#C/C(=C/c1ccccc1OCc1ccc(F)cc1)c1ccc(C(=O)O)cc1	-7	6	8	67*	0	-2	8	·
Cc1cccc(NC(=O)CSc2nnc(CSc3nc(C)cc(C)n3)o2)c1	6	-3	-2	-2	6	13	·	·
O=C(COc1ccccc1/C=C1/NC(=O)NC1=O)Nc1ccccc1	-16	10	-2	46*	36	24	68*	-4
CC(=NNc1nc(-c2ccccc2)c(CC(=O)O)s1)c1ccccc1	·	·	8	·	·	·	·	·
C=CCn1c(C)cc(C2=NNC(=NC(C)(C)C)SC2)c1C	1	-5	·	-3	10	9	·	·
CCOc1ccc(S(=O)(=O)N2CCN(C(=O)CN3C(=O)NC4(CCCC4)C3=O)CC2)cc1	-2	-2	-1	41*	3	-5	36*	-2
SMILES	Arrestin-AP2 inh	A3G deaminase	UCH37 inh	A3A deaminase	AHR activator	PolyA inhibitor	APOBEC3A confirm	UDG A3A counter
CCOC(=O)C1CCN(C(=O)C(C)Sc2nnc3ccccn23)CC1 (stereo unspecified)	4	-1	0	60*	0	·	7	3
COc1ccccc1OC(C)C(=O)N1CCC(Cc2ccccc2)CC1 (stereo unspecified)	5	5	2	55*	-1	16	47*	-2
CCCn1c(NC(=O)c2ccccc2)nc2ccccc21	4	6	0	2	46	-13	·	·
O=C(Nc1ccc(-c2cn3c(n2)SCC3)cc1)c1ccc2c(c1)OCO2	4	-13	-9	1	-6	-3	·	·
CSc1nc(-c2ccccc2)nc(N2CCCC2)c1C(C)=O	1	-6	3	-2	41	-27	·	·
CCN1CCN(c2ccc(NC(=O)c3cc4ccccc4cc3OC)cc2C)CC1	-37	7	·	41*	7	·	73*	-4
Fc1ccccc1-c1nc(-c2ccncc2)no1	2	-5	·	-6	16	-8	·	·
Cc1ccc(N(C)C(=O)n2cnc3ccccc32)cc1	32	-6	0	52*	0	-2	-1	-3
COc1cc(C(CC(=O)N2CCCC2)c2c(OC)cc(OC)c3c(-c4ccccc4)cc(=O)oc23)cc(OC)c1OC (stereo unspecified)	-1	7	6	43*	6	-7	30	·
CCn1cc(/C=C(\NC(=O)c2ccccc2F)C(=O)NCCN2CCOCC2)c2ccccc21	-11	-2	11	81*	15	-11	-7	2
NS(=O)(=O)c1cc(C(=O)OCC(=O)Nc2ccc3[nH]c(=O)[nH]c3c2)ccc1Cl	22	2	3	50*	12	·	44*	-3
C[N+]1(CC(=O)OCCCc2ccccc2)CCOCC1	8	24	-4	69*	0	-6	92*	5
Cc1ccc(NC(=O)c2ccccc2CCc2ccccc2)c(C)c1	26	2	2	100*	2	1	4	·
CC1(C)CC(N2CCCC2)=CC(=[N+]2CCCCCC2)C1	·	26	9	62*	-13	7	68*	0
O=C(NN=Cc1ccc([N+](=O)[O-])s1)C(O)c1ccccc1 (stereo unspecified)	·	·	11	·	·	·	·	·
O=C(NCCCO)c1cc([N+](=O)[O-])cc2c1C=Cc1ccccc1O2	8	6	3	47*	12	-3	20	·
COc1ccc(OC)c(NC(=O)c2ccccc2NC(=O)c2ccco2)c1	-5	-6	3	-2	6	?	·	·
Cc1ccc2c(c1)N(C)/C(=C/c1cccc[n+]1CCO)S2	-14	16	13	48*	6	-16	83*	2
Cn1cccc1C=NN1CCN(c2ccccc2)CC1	·	·	3	·	·	·	·	·
Nc1ccc2c(c1)C(=O)c1ccccc1-2	-7	-6	5	1	-5	2	·	·
CCN(CC(=O)NCC(=O)Nc1ccc(Br)cc1C)Cc1ccccc1	-2	-7	4	40*	4	-3	8	5
CC/C(Cc1ccccc1)=N\NC(=O)c1cc(C)oc1C	2	4	·	20	45	8	·	·
